Data on one molecule can be found in ChEMBL document CHEMBL3596131, “Discovery of a novel trans-1,4-dioxycyclohexane GPR119 agonist series” (Bioorg Med Chem Lett, 2015).

SMILES strings stand for the structures. Activity calls are given as the source filed them. The rule behind the calls is not given here.

The target of data set [1] is Voltage-gated inwardly rectifying potassium channel KCNH2 (Homo sapiens, UniProt Q12809). Put plainly: Inhibition of human ERG by patch clamp assay. (In patch-clamp work, channel activity is measured electrically.)
Data set [2] in a line: Clearance in Sprague-Dawley rat at 2 mg/kg, iv and po. Format: ADME, organism-based. The conditions noted are these: in vivo. The gist of the method: (§1)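 Male Sprague-Dawley rats; 2 mg/kg IV and 2 mg/kg PO in 20% hp-β-CD; clearance, Vss, terminal t1/2, Cmax, AUClast and oral bioavailability derived.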
The target in data set [3] is Cytochrome P450 2D6 (Homo sapiens, UniProt P10635). Put plainly: Inhibition of CYP2D6 in human liver microsomes. Format: ADME. A general note: Microsomes from liver hold many membrane-bound enzymes, among them those of drug oxidation.
Data set [4] relates to Rattus norvegicus. Put plainly: Antidiabetic activity in Zucker diabetic fatty rat assessed as decrease in HbA1C level administered as qd over 4 weeks measured on day 28 post last dose. It is filed as functional, organism-based. The gist of the method: (§2)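 Chronic study in ZDF rats: once-daily dosing at 1, 3 or 10 mg/kg for 4 weeks, vehicle 0.5% methylcellulose; fed glucose and body weight tracked at dosing times, HbA1c measured on day 28 relative to vehicle.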

The nature of data set [5]: Oral bioavailability in Sprague-Dawley rat at 2 mg/kg. It is filed as ADME, organism-based. Particulars: in vivo. The gist of the method: as §1
Data set [6] is described as follows: Plasma protein binding in rat. Format: ADME, cell-free. The conditions noted are these: read-out: PPB (converted).
Data set [7] in a line: Plasma protein binding in mouse. Format: ADME, organism-based. Particulars: read-out: PPB (converted).
For data set [8], the system named is Mus musculus. Put plainly: In vivo activation of GPR119 in normoglycemic 129SVE mouse assessed as increase in GIP level in plasma at 3 to 30 mg/kg, po measured after 45 mins relative to vehicle-treated control. It is filed as functional, organism-based. The method in brief: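 Normoglycemic male 129SVE mice dosed orally (3 and 30 mg/kg); plasma GIP measured 45 min after dosing versus vehicle-treated controls; AR231453 at 30 mg/kg as reference agonist.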

Data set [9] relates to Rattus norvegicus. Put plainly: Antidiabetic activity in Zucker diabetic fatty rat assessed as decrease in HbA1C level at 10 mg/kg, qd administered over 4 weeks measured on day 28 post last dose relative to vehicle-treated control. Format: functional. The arrangement: scale not given: the % may be the effect or the level left. The method in brief: as §2
The target in data set [10] is T1, Glucose-dependent insulinotropic receptor (Homo sapiens) (UniProt Q8TDV5).
T1 sequence (whole entry): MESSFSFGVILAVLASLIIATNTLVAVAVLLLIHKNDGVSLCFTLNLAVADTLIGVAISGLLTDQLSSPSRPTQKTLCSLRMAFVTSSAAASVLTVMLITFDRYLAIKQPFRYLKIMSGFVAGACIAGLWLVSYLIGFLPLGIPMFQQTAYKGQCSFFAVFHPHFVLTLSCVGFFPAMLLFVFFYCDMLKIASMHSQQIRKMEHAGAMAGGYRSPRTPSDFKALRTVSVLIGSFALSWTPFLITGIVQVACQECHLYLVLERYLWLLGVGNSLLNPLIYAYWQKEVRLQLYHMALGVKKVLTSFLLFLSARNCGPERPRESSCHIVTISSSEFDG
Put plainly: Agonist activity at human GPR119 by HTRF cAMP assay relative to AR231453. Format: functional. (In TR-FRET formats the signal depends on donor and acceptor labels being close together.)

The test system of data set [11] is Rattus norvegicus. Kind of data set: Antidiabetic activity in Zucker diabetic fatty rat assessed as suppression of plasma glucose AUC administered 60 mins prior to glucose challenge by OGTT. It is filed as functional, organism-based.
The target of data set [12] is T2, Glucose-dependent insulinotropic receptor (Mus musculus, UniProt Q7TQP3).
T2 sequence (Q7TQP3 whole entry): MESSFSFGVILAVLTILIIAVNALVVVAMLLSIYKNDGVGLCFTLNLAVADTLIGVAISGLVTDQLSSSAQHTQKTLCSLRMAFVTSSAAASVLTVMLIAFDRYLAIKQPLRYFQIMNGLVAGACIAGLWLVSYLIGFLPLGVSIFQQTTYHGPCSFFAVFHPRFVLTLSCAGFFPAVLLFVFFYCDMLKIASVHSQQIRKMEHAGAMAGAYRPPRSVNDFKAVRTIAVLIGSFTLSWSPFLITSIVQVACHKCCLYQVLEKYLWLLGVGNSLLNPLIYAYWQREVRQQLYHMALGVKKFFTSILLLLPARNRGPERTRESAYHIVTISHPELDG
Kind of data set: Agonist activity at mouse GPR119 by HTRF cAMP assay. It is filed as functional.

For data set [13], the system named is Rattus norvegicus. Put plainly: Antidiabetic activity in Zucker diabetic fatty rat assessed as decrease in HbA1C level at 1 mg/kg, qd administered over 4 weeks measured on day 28 post last dose relative to vehicle-treated control. Format: functional. The arrangement: scale not given: the % may be the effect or the level left. The method in brief: as §2
The test system of data set [14] is HepG2. Put plainly: Cytotoxicity against human HepG2 cells. It is filed as cell-based.
Data set [15] can be described thus: Time-dependent inhibition of CYP450 in human liver microsomes. Format: ADME.
Data set [16] in a line: Agonist activity at monkey GPR119 by HTRF cAMP assay. The arrangement: species or system Macaca mulatta.
Data set [17] concerns the target T3, Uncharacterized protein (Canis lupus familiaris, UniProt A0A8C0THM6).
T3 sequence (A0A8C0THM6 whole entry): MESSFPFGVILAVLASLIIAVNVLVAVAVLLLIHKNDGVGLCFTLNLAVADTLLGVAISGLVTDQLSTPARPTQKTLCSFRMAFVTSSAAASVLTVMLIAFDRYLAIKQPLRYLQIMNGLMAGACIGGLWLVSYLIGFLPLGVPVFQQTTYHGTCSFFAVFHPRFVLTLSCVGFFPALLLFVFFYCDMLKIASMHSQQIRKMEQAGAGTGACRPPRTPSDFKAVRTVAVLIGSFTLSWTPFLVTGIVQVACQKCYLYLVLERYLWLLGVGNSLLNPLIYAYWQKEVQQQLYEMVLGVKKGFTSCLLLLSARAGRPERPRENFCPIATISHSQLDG
Put plainly: Agonist activity at canine GPR119 by HTRF cAMP assay.

Data set [18] has as its system Rattus norvegicus. Put plainly: Toxicity in Zucker diabetic fatty rat assessed as effect on body weight at 1 to 10 mg/kg, qd administered over 4 weeks measured during compound dosing. Format: organism-based. The conditions noted are these: in vivo, 672 h. The gist of the method: as §2
Data set [19] has as its system Rattus norvegicus. Kind of data set: Antidiabetic activity in Zucker diabetic fatty rat assessed as suppression of plasma glucose AUC at 3 mg/kg administered 60 mins prior to glucose challenge by OGTT relative to vehicle-treated control. Format: functional.
The target of data set [20] is T4, Uncharacterized protein (Canis lupus familiaris) (UniProt A0A8C0THM6).
T4 sequence (whole entry): T3 sequence (A0A8C0THM6 whole entry)
Put plainly: Agonist activity at canine GPR119 by HTRF cAMP assay relative to AR231453.

For data set [21], the target named is T5, Cytochrome P450 1A2 (Homo sapiens, UniProt P05177).
T5 sequence (P05177 whole entry): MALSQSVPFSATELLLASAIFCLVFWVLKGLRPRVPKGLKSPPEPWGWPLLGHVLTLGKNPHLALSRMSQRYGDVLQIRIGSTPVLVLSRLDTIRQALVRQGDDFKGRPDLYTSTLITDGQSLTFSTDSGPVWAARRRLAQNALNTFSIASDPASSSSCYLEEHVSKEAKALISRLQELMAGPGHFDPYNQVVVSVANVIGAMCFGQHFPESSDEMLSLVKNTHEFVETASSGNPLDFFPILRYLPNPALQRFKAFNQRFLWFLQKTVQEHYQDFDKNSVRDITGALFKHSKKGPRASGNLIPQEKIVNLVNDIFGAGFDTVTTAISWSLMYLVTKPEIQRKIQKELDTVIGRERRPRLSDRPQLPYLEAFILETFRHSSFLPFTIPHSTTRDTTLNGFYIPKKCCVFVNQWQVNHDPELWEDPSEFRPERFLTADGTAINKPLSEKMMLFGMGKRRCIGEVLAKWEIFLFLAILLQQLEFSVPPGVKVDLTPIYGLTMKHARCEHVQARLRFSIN
Put plainly: Inhibition of CYP1A2 in human liver microsomes. Format: ADME.

A short description of data set [22]: Half life in rat liver microsomes. Format: ADME.
A short description of data set [23]: Half life in human hepatocytes. It is filed as ADME, cell-based, Hepatocyte.

Voltage-gated inwardly rectifying potassium channel KCNH2, sequence (Q12809 whole entry): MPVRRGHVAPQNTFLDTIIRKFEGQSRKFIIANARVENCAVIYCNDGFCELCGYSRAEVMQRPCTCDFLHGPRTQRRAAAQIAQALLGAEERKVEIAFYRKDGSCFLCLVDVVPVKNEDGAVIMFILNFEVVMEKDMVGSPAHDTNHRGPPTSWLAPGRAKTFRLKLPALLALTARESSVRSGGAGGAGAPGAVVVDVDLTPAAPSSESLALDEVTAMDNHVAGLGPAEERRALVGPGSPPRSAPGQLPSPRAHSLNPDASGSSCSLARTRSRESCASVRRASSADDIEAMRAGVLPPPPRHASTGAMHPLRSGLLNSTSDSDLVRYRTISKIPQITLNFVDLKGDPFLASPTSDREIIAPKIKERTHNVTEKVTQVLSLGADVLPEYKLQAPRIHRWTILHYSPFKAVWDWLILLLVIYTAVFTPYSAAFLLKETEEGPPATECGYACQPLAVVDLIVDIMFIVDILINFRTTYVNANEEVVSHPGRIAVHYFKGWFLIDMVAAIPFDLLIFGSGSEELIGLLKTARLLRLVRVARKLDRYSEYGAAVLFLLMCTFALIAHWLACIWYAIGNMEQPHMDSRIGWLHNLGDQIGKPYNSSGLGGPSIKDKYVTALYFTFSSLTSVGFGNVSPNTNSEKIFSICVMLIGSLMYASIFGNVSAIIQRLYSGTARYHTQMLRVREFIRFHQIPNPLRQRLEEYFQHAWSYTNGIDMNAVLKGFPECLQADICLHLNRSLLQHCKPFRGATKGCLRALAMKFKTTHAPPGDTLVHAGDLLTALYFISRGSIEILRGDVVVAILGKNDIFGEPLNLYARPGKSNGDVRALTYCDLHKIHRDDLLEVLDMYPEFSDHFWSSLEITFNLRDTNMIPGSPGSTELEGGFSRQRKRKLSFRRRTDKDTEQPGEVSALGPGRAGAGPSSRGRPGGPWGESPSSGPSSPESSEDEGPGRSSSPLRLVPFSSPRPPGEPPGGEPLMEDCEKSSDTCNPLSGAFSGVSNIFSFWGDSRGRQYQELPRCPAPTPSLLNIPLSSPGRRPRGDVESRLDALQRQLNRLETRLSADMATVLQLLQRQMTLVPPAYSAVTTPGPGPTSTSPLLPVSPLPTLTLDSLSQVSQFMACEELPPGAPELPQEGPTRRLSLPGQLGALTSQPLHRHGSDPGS
Cytochrome P450 2D6, sequence (P10635 whole entry): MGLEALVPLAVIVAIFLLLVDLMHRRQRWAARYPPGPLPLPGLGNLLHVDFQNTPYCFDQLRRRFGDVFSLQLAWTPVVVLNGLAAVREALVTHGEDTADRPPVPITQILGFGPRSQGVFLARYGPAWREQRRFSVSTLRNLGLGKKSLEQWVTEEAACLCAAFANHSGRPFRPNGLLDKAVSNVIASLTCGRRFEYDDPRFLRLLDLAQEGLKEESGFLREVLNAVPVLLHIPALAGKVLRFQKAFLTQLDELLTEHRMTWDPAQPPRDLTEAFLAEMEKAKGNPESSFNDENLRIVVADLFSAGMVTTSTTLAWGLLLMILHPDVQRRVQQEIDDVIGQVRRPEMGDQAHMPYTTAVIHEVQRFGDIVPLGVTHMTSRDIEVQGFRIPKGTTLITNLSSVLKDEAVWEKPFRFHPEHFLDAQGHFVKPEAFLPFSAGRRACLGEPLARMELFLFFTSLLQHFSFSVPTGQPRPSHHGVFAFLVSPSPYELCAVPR

Usually IC50 stands for the midpoint of a concentration-inhibition curve. The bioavailability is dose-corrected exposure relative to a reference, in per cent. The term Emax denotes the size of the effect at its maximum, as opposed to the concentration needed. As a reminder, the EC50 is the midpoint of the concentration-response curve. A word on the half-life: it is the time in which the quantity being followed falls by half. On to `C[C@@H](OC(=O)N1CCC(O[C@H]2CC[C@H](Oc3cnc(S(C)(=O)=O)cn3)CC2)CC1)C(F)(F)F`, for which the IC50 in data set [1] is > 30000 nM. The clearance in data set [2] is 6.67 mL/min/kg. Further, the INH in data set [3] and in [21] was > 50 µM each time. For the same molecule, the Activity entry in data set [4] was “Dose-dependent effect”; in data set [9], 2.58%; in data set [11], “Dose-dependent effect”; in [13] it was 1.63%; in [14] it was “Non-toxic”; in data set [18], “Non-toxic”. Also, the Activity in [19] is listed as 43%. This molecule gave a bioavailability in data set [5] of 100%. Further, the fraction unbound was 0.04 in data set [6] and 0.065 in data set [7]. The result in data set [8] was Active. The Emax in data set [10] came to 106%; in data set [20], 144%. Besides, the EC50 was 20.5 nM in [12], 3.4 nM in data set [16] and 6.1 nM in data set [17]. Further, the TDI result in data set [15] is reported as “Not Active”. The half-life in [22] was > 1 h; in data set [23], > 2 h.
